Key:
Conditions in all cases: stereoisomer not certain
O2AK2 S99N = test system: O2AK2 S99N
Summary of the method: (§1)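 Transient luciferase assays in mammalian cell lines were common, though methods varied by source. The values come from published papers and their supplementary material, with extra details from the original authors when needed. Responsive refers to a measured signal the original authors judged statistically different from baseline, and non-responsive (inactive) to the remainder.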

O2T11 = test system: O2T11
Summary of the method: as §1

O2T27 L36V V134D = test system: O2T27 L36V V134D
Summary of the method: as §1

O2T29 Q24R = test system: O2T29 Q24R
Summary of the method: as §1

O2T33 A169V = test system: O2T33 A169V
Summary of the method: as §1

O2T33 G297E I309L = test system: O2T33 G297E I309L
Summary of the method: as §1

O2T34 Q6P R267P = test system: O2T34 Q6P R267P
Summary of the method: as §1

O2T34 R267P = test system: O2T34 R267P
Summary of the method: as §1

O4A47 = test system: O4A47
Summary of the method: as §1

O4C46 S240F C252Y K288R = test system: O4C46 S240F C252Y K288R
Summary of the method: as §1

O4F15 A272T = test system: O4F15 A272T
Summary of the method: as §1

O4F15 S149F = test system: O4F15 S149F
Summary of the method: as §1

O4F17 [1] = test system: O4F17
Summary of the method: as §1
Target sequence in this assay (as listed by the source): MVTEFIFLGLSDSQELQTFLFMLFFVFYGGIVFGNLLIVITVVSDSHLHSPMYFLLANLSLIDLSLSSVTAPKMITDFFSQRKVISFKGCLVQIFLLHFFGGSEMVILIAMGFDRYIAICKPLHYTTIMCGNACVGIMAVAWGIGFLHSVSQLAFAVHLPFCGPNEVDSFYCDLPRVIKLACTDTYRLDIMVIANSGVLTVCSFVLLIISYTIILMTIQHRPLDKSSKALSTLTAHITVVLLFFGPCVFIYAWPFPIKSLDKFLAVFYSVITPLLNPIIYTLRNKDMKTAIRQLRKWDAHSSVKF

O4F17 [2] = test system: O4F17; remark: listed apart in the source
Summary of the method: as §1
Target sequence in this assay (as listed by the source): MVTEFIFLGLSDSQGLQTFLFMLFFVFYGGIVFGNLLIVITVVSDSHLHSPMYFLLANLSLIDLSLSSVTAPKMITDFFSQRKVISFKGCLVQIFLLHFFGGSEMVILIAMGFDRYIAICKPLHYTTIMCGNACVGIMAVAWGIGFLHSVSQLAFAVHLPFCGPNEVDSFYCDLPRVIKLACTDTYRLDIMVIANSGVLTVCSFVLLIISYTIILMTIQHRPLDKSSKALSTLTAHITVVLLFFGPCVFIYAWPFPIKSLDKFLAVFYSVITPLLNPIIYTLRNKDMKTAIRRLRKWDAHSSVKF

O4F21 F44L = test system: O4F21 F44L
Summary of the method: as §1

O51A7 E8D = test system: O51A7 E8D
Summary of the method: as §1

O51B2 C120R C209S P283S = test system: O51B2 C120R C209S P283S
Summary of the method: as §1

O51B4 M147T = test system: O51B4 M147T
Summary of the method: as §1

O51B4 = test system: O51B4
Summary of the method: as §1

O51B5 G5S I102T P160L = test system: O51B5 G5S I102T P160L
Summary of the method: as §1

Measured: odorant receptor agonist call;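 also: active if original authors judged signal statistically different from baseline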

Chain of O2AK2 S99N (as listed by the source, stated change not applied): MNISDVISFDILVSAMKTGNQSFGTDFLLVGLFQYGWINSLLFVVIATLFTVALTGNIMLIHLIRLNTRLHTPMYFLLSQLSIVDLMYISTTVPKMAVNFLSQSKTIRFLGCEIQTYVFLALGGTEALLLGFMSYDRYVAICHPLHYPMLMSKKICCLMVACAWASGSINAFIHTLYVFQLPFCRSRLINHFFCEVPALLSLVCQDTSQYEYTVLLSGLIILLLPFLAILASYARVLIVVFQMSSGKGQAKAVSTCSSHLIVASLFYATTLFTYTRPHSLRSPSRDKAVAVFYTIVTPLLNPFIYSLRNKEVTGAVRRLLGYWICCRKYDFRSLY
Chain of O4A47 (as listed by the source): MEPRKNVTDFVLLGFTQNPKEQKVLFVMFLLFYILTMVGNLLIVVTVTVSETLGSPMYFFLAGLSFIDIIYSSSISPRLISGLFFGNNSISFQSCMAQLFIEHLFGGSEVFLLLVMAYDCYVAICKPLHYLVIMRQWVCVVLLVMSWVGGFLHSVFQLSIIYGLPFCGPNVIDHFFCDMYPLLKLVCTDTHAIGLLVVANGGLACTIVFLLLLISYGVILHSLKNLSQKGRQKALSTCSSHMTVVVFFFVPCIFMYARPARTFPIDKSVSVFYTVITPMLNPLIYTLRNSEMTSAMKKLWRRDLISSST
Chain of O4F15 A272T (as listed by the source, stated change not applied): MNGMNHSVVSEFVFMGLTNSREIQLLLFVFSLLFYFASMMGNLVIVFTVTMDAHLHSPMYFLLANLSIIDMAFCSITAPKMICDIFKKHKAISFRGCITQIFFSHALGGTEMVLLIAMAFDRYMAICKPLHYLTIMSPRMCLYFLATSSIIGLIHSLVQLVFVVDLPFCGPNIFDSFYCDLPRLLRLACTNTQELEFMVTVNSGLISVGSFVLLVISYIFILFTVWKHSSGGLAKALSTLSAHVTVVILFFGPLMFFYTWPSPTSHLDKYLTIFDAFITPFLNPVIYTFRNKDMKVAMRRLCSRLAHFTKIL
Chain of O4F15 S149F (as listed by the source, stated change not applied): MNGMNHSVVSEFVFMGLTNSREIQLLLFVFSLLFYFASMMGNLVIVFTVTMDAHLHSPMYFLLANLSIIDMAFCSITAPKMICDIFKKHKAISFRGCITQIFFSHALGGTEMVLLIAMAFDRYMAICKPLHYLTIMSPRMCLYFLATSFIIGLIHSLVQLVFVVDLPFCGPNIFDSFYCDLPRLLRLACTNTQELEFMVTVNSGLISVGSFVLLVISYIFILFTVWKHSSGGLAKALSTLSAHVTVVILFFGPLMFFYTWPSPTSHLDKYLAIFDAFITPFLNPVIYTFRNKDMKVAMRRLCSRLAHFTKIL
Chain of O51B4 M147T (as listed by the source, stated change not applied): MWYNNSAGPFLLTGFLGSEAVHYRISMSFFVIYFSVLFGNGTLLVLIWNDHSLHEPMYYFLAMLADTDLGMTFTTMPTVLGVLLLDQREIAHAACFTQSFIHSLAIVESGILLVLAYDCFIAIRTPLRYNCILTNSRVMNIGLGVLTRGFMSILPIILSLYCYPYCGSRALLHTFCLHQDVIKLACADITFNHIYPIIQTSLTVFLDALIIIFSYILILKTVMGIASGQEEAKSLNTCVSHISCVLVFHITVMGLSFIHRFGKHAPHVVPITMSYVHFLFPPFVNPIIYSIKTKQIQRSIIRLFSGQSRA
Chain of O2T33 A169V (as listed by the source, stated change not applied): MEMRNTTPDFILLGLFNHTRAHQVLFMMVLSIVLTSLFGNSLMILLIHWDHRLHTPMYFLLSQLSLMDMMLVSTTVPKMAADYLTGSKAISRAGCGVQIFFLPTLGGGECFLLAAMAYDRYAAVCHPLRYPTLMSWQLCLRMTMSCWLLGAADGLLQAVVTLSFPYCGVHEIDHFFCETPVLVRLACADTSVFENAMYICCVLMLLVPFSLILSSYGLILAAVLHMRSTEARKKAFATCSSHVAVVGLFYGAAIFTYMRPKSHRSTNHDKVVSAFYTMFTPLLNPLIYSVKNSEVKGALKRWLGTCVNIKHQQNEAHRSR
Chain of O2T34 R267P (as listed by the source, stated change not applied): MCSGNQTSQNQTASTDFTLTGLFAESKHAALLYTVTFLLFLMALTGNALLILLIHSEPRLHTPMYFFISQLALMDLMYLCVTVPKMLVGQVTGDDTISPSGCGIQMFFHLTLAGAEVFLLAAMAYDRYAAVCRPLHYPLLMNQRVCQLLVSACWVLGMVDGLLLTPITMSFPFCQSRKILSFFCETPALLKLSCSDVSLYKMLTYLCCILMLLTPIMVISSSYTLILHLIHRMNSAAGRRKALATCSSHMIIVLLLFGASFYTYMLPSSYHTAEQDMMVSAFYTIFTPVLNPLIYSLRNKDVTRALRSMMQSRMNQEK
Chain of O4F21 F44L (as listed by the source, stated change not applied): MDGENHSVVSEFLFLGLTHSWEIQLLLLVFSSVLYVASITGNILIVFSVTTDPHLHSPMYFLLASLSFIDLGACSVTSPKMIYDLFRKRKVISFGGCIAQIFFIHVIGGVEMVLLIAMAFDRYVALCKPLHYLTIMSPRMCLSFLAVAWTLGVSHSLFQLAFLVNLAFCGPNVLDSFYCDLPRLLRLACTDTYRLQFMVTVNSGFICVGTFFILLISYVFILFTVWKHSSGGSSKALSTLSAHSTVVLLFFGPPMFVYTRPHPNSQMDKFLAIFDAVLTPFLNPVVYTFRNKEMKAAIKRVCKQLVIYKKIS
Chain of O2T29 Q24R (as listed by the source, stated change not applied): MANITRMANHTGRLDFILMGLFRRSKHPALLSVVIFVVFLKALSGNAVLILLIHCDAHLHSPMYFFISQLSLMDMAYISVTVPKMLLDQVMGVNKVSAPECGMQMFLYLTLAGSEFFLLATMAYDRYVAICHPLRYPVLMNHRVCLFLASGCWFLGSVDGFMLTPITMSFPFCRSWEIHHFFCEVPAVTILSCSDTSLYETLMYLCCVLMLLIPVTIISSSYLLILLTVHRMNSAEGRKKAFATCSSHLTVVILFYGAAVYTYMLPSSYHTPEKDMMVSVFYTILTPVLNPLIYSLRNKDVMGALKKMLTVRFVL
Chain of O51B4 (as listed by the source): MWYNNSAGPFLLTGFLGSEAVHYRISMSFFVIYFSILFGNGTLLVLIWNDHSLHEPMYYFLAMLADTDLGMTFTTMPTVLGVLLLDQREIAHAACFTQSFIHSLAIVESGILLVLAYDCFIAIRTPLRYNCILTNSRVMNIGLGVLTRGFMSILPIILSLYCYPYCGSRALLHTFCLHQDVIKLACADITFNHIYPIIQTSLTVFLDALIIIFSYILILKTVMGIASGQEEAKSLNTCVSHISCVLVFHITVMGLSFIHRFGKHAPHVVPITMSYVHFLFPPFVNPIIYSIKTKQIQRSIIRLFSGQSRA
Chain of O51A7 E8D (as listed by the source): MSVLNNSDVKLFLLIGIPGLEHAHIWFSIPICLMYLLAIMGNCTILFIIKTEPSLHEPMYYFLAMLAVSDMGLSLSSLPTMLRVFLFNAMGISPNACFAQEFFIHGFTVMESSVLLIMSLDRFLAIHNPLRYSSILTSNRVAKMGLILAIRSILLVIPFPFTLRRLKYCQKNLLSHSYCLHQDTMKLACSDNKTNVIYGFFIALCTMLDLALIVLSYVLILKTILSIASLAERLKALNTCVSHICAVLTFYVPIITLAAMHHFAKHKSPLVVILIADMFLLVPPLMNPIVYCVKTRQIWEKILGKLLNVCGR
Chain of O2T11 (as listed by the source): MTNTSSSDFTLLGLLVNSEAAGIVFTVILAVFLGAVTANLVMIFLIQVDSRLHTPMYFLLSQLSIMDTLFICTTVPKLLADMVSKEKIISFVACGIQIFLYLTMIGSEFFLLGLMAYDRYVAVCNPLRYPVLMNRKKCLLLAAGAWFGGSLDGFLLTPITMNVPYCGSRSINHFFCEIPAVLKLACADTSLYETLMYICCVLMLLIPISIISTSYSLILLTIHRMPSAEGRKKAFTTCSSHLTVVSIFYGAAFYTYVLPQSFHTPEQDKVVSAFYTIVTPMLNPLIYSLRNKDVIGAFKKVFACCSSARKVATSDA

C=CCOC(=O)Cc1ccccc1
inactive: all assays above

— the M2OR odorant receptor database
